11 compounds from ChEMBL document CHEMBL2331304, “N1,N3-disubstituted uracils as nonnucleoside inhibitors of HIV-1 reverse transcriptase” (Bioorg Med Chem, 2013) can be followed below.

For orientation: Ki means the dissociation constant of the complex between target and ligand, obtained from inhibition or displacement. The low end stands for higher affinity, the high end for lower affinity. What is called CC50 is the concentration that lowers cell viability or growth by half. The EC50 is the midpoint of the concentration-response curve.

In data set [1] the target is Human immunodeficiency virus type 1 reverse transcriptase (Human immunodeficiency virus 1, UniProt Q72547). Nature of the data set: Non-competitive inhibition of wild type HIV1 reverse transcriptase p66/p51 after 30 mins by liquid scintillation counting.
For another data set, the system named is MT4. Briefly: Cytotoxicity against human MT4 cells after 4 days by MTT assay. It counts as cell-based. The conditions noted are these: mt4, 96 h.
Data set [2] has as its system Human immunodeficiency virus 1. Nature of the data set: Antiviral activity against HIV1 3B infected in human MT4 cells assessed as inhibition of virus-induced cytopathic effect after 4 days by MTT assay. The conditions noted are these: Human immunodeficiency virus 1, 3B, MT4, 96 h. It counts as functional, organism-based. Summed up:
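HIV-1 in MT-4 cells at 1 × 10^5 cells/ml, infected at MOI 0.02 (virus stock titrated as CCID50), then plated immediately onto varying compound concentrations. After 4 days at 37 °C, viable cells counted by MTT.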

Another data set concerns Human alphaherpesvirus 3. Briefly: Antiviral activity against Varicella zoster virus. It counts as functional, organism-based. Summed up: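 VZV strain Oka and the TK− strain 07-1 were inoculated at 20 PFU onto confluent cell monolayers in the presence of varying compound concentrations. Plaque formation was recorded once complete in untreated infected controls.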
For the next data set, the system named is Punta Toro virus. Nature of the data set: Antiviral activity against Punta Toro virus. It counts as functional, organism-based.
For a further data set, the system named is Sindbis virus. Nature of the data set: Antiviral activity against Sindbis virus. It counts as functional, organism-based.
Data set [3] has as its system Mammalian orthoreovirus 1. Briefly: Antiviral activity against Reovirus 1. Format: functional, organism-based.
The next data set has as its system Human respirovirus 3. Nature of the data set: Antiviral activity against Parainfluenza virus 3. It counts as functional, organism-based.
Another data set concerns Influenza B virus. Briefly: Antiviral activity against influenza B virus. It counts as functional, organism-based.
Data set [4] has as its system Influenza A virus. Briefly: Antiviral activity against Influenza A virus H3N2. Format: functional, organism-based.
For data set [5], the system named is Influenza A virus. Nature of the data set: Antiviral activity against Influenza A virus H1N1. Format: functional, organism-based.
The subject of data set [6] is Respiratory syncytial virus. Nature of the data set: Antiviral activity against Respiratory syncytial virus. It counts as functional, organism-based.
Another data set relates to Coxsackievirus B4. Briefly: Antiviral activity against Coxsackievirus B4. Format: functional, organism-based.
Data set [7] concerns Vesicular stomatitis virus. Briefly: Antiviral activity against Vesicular stomatitis virus. Format: functional, organism-based.
A further data set has as its system Vaccinia virus. Nature of the data set: Antiviral activity against Vaccinia virus. Format: functional, organism-based. Particulars: Orthopoxvirus vaccinia.
The next data set deals with Human alphaherpesvirus 2. Briefly: Antiviral activity against Human herpesvirus 2. It counts as functional, organism-based. A digest of the protocol:
(§1)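 Confluent HEL, Vero, HeLa or MDCK monolayers (cell type per virus not specified) were inoculated with 100 CCID50 of virus, with a range of compound concentrations. Strains were HSV-1 KOS and TK− ACV-resistant KOS, HSV-2 Lyons and G, and HCMV AD-169 and Davis. Cytopathicity or plaques were scored once complete in untreated infected controls.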

The next data set deals with Human alphaherpesvirus 1. Nature of the data set: Antiviral activity against Human herpesvirus 1. It counts as functional, organism-based. Summed up: as §1
For another data set, the system named is Feline coronavirus. Briefly: Antiviral activity against Feline coronavirus. It counts as functional, organism-based.

The structures appear in SMILES notation. Active and inactive are the calls of the source. The calls are words filed in the database; no cut-off is given here.

Consider `Cc1ccccc1OCCn1ccc(=O)n(Cc2ccccc2)c1=O`, for which the Ki in [1] is > 100 µM. In the data set with MT4, this compound showed a half-maximal cytotoxic concentration (CC50) of 117 µM. The EC50 in data set [2] is > 117 µM. In addition, the result (with Human alphaherpesvirus 3; in the data set on Punta Toro virus; in the data set on Sindbis virus; in [3]; in the data set with Human respirovirus 3; in the data set with Influenza B virus) was inactive. Besides, the result (with Influenza A virus [4]; in the data set with Influenza A virus [5]; in [6]; in the data set with Coxsackievirus B4; in data set [7]; in the data set on Vaccinia virus) was inactive. The result in the data set with Human alphaherpesvirus 2, in the data set on Human alphaherpesvirus 1 and in the data set on Feline coronavirus was inactive.
Turning to `Cc1ccc(OCCn2ccc(=O)n(Cc3ccccc3)c2=O)cc1C`, the inhibition constant (Ki) in data set [1] was > 100 µM. The compound further had a CC50 in the data set with MT4 of 60 µM. In data set [2], the concentration for a half-maximal effect (EC50) is > 60 µM. Besides, the outcome (in the data set with Human alphaherpesvirus 3; with Punta Toro virus; in the data set with Sindbis virus; in data set [3]; with Human respirovirus 3; in the data set with Influenza B virus) was inactive. For the same compound, the outcome (with Influenza A virus [4]; in the data set on Influenza A virus [5]; in data set [6]; in the data set on Coxsackievirus B4; in data set [7]; in the data set with Vaccinia virus) was inactive. In addition, the outcome in the data set on Human alphaherpesvirus 2, with Human alphaherpesvirus 1 and with Feline coronavirus was inactive.
`Cc1ccc(Cn2c(=O)ccn(CCOc3ccc(C)cc3)c2=O)cc1`: the Ki in [1] was found to be 47 µM. In addition, the half-maximal cytotoxic concentration (CC50) in the data set on MT4 amounted to 250 µM. Besides, the concentration for a half-maximal effect (EC50) in data set [2] was > 250 µM. Moreover, the outcome (in the data set on Human alphaherpesvirus 3; with Punta Toro virus; with Sindbis virus; in data set [3]; in the data set on Human respirovirus 3; in the data set with Influenza B virus) was inactive. The result (in the data set with Influenza A virus [4]; in the data set on Influenza A virus [5]; in data set [6]; in the data set with Coxsackievirus B4; in [7]; in the data set on Vaccinia virus) was inactive. Moreover, the outcome with Human alphaherpesvirus 2, in the data set with Human alphaherpesvirus 1 and in the data set with Feline coronavirus was inactive.
Take `Cc1ccc(OCCn2ccc(=O)n(Cc3ccccc3C)c2=O)cc1`: the Ki in data set [1] was > 100 µM. Also, in the data set with MT4, it took 46 µM to reach half-maximal cytotoxicity (CC50). The EC50 in data set [2] was > 46 µM. Besides, the result (with Human alphaherpesvirus 3; with Punta Toro virus; in the data set with Sindbis virus; in data set [3]; with Human respirovirus 3; in the data set with Influenza B virus) was inactive. In addition, the outcome (in the data set with Influenza A virus [4]; in the data set with Influenza A virus [5]; in [6]; in the data set on Coxsackievirus B4; in data set [7]; in the data set on Vaccinia virus) was inactive. In addition, the result in the data set on Human alphaherpesvirus 2, in the data set with Human alphaherpesvirus 1 and in the data set with Feline coronavirus was inactive.
On to `Cc1ccc(OCCn2c(=O)n(Cc3ccccc3)c(=O)c3ccccc32)cc1`, for which, in data set [1], the Ki came to 1 µM. The compound further yielded a CC50 with MT4 of 25 µM. Also, in [2], the EC50 was > 25 µM. Moreover, the result (in the data set with Human alphaherpesvirus 3; with Punta Toro virus; in the data set with Sindbis virus; in data set [3]; in the data set on Human respirovirus 3; with Influenza B virus) was inactive. The outcome (in the data set with Influenza A virus [4]; in the data set on Influenza A virus [5]; in data set [6]; in the data set with Coxsackievirus B4; in data set [7]; with Vaccinia virus) was inactive. Also, the result in the data set on Human alphaherpesvirus 2, in the data set with Human alphaherpesvirus 1 and in the data set with Feline coronavirus was inactive.
Turning to `Cc1ccc(OCCn2ccc(=O)n(Cc3c(C)cc(C)cc3C)c2=O)cc1`, in data set [1], the inhibition constant (Ki) was > 100 µM. In the data set on MT4, the CC50 is 133 µM. Further, in data set [2], the concentration for a half-maximal effect (EC50) is > 133 µM. Besides, the result (with Human alphaherpesvirus 3; in the data set with Punta Toro virus; in the data set with Sindbis virus; in [3]; with Human respirovirus 3; in the data set with Influenza B virus) was inactive. Further, the result (with Influenza A virus [4]; in the data set on Influenza A virus [5]; in [6]; in the data set on Coxsackievirus B4; in [7]; in the data set with Vaccinia virus) was inactive. Further, the result in the data set on Human alphaherpesvirus 2, in the data set with Human alphaherpesvirus 1 and in the data set with Feline coronavirus was inactive.
In [1], `Cc1ccc(OCCn2cc(C)c(=O)n(Cc3ccccc3)c2=O)cc1` registered a Ki of 1 µM. For the same compound, the 50% cytotoxic concentration (CC50) in the data set on MT4 was > 356 µM. The EC50 in data set [2] is > 356 µM. For the same compound, the outcome (in the data set with Human alphaherpesvirus 3; in the data set with Punta Toro virus; with Sindbis virus; in data set [3]; in the data set with Human respirovirus 3; with Influenza B virus) was inactive. Moreover, the result (with Influenza A virus [4]; in the data set with Influenza A virus [5]; in data set [6]; in the data set with Coxsackievirus B4; in data set [7]; in the data set with Vaccinia virus) was inactive. Also, the result in the data set on Human alphaherpesvirus 2, in the data set on Human alphaherpesvirus 1 and with Feline coronavirus was inactive.
In data set [1], `Cc1ccc(OCCn2ccc(=O)n(CCc3ccccc3)c2=O)cc1` returned an inhibitory constant (Ki) of 6.5 µM. In the data set on MT4, this compound gave a half-maximal cytotoxic concentration (CC50) of 129 µM. The EC50 in [2] was > 129 µM. The result (in the data set with Human alphaherpesvirus 3; in the data set on Punta Toro virus; in the data set with Sindbis virus; in data set [3]; with Human respirovirus 3; in the data set on Influenza B virus) was inactive. The result (in the data set on Influenza A virus [4]; in the data set with Influenza A virus [5]; in data set [6]; with Coxsackievirus B4; in data set [7]; with Vaccinia virus) was inactive. The outcome in the data set on Human alphaherpesvirus 2, in the data set on Human alphaherpesvirus 1 and in the data set with Feline coronavirus was inactive.
The compound `O=c1ccn(CCOc2ccc3ccccc3c2)c(=O)n1Cc1ccccc1` yielded a Ki in data set [1] of 1 µM. This compound yielded a CC50 in the data set with MT4 of 37 µM. Besides, in data set [2], the EC50 is > 37 µM. Moreover, the result (in the data set on Human alphaherpesvirus 3; in the data set on Punta Toro virus; in the data set on Sindbis virus; in [3]; in the data set on Human respirovirus 3; in the data set on Influenza B virus) was inactive. Also, the result (in the data set on Influenza A virus [4]; with Influenza A virus [5]; in data set [6]; with Coxsackievirus B4; in [7]; in the data set on Vaccinia virus) was inactive. The outcome with Human alphaherpesvirus 2, with Human alphaherpesvirus 1 and in the data set with Feline coronavirus was inactive.
Turning to `CC(C)(C)c1ccc(OCCn2ccc(=O)n(Cc3ccccc3)c2=O)cc1`, in data set [1], the Ki was 15 µM. For the same compound, the CC50 with MT4 is 63 µM. In [2], the concentration giving a half-maximal response (EC50) was > 63 µM. Also, the result (in the data set on Human alphaherpesvirus 3; in the data set with Punta Toro virus; in the data set on Sindbis virus; in [3]; with Human respirovirus 3; in the data set on Influenza B virus) was inactive. Also, the outcome (in the data set with Influenza A virus [4]; in the data set on Influenza A virus [5]; in data set [6]; with Coxsackievirus B4; in data set [7]; in the data set on Vaccinia virus) was inactive. Besides, the result with Human alphaherpesvirus 2, with Human alphaherpesvirus 1 and in the data set on Feline coronavirus was inactive.
For the compound `Cc1ccnc2c1NC(=O)c1cccnc1N2C1CC1` [NEVIRAPINE], the half-maximal cytotoxic concentration (CC50) in the data set with MT4 was > 4 µM. Besides, in data set [2], the EC50 stood at 0.048 µM.
